Data published in publication PMC6745243 (Bioorganic & medicinal chemistry letters, 2019).
Where “and” joins values, the source holds several entries; their conditions need not be identical. Equal entries are not always repeated. Where two headings read alike, the source gives them in different places.

Tests used:
IP6K family = settings: cited from earlier work
[1] = Mouse; ref Ghoshal, et al. Mol Metab. 2016; cited from earlier work
[2] = Human; ref Ghoshal, et al. Mol Metab. 2016; cited from earlier work
Aqueous solubility = type: physicochemical
IP6K3 = molecular target: T1, IP6K3 (Homo sapiens, UniProt Q96PC2); test: ADP-Glo Max assay, purified IP6K3; type: biochemical; settings: IP6K3 over IP6K1
T1 sequence (Q96PC2 1-410): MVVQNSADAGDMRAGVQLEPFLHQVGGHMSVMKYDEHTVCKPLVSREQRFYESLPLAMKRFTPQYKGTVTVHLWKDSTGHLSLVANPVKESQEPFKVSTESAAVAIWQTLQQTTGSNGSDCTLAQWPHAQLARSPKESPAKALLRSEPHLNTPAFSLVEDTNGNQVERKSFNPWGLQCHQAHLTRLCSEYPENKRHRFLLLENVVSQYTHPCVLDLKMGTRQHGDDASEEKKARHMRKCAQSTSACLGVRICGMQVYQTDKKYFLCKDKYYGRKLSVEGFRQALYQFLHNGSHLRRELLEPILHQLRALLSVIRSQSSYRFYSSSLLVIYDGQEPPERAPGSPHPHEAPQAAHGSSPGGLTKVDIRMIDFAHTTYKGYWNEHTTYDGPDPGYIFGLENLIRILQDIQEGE

[3] = system: 58 kinases (diversity panel); test: Off-target kinase diversity panel at Eurofins; type: biochemical; settings: 10μM, 58 kinases tested
Procedure, shortened: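 Kinase panel included metabolically important enzymes, among them GSK3β, AKT, mTOR and PI3K.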

IP6K2 = molecular target: T2, IP6K2 (Homo sapiens, UniProt Q9UHH9); test: ADP-Glo Max assay, purified IP6K2; type: biochemical; settings: IP6K2 over IP6K1
T2 sequence (Q9UHH9 1-426): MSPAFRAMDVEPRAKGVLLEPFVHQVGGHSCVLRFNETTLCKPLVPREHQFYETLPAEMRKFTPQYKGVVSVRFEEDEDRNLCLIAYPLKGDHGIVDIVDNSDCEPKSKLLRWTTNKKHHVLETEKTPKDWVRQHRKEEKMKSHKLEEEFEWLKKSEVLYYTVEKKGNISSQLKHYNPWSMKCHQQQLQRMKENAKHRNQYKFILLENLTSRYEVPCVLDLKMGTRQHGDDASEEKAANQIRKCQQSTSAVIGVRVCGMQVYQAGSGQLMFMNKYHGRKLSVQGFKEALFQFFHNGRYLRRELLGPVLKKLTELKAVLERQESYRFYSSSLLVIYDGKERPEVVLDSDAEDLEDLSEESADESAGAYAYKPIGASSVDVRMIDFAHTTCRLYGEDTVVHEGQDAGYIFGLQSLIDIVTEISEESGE

Row | Selectivity (Ki/Ki IP6K1) (IP6K3) | Number of kinases not significantly inhibited (inactive) [3] | Number of kinases potently inhibited ([3]; 3 of RAF/MAPK pathway and casein kinase γ) | Selectivity (Ki/Ki IP6K1) (IP6K2) | SMILES | IP6K selectivity (IP6K family; between IP6K isoforms, ref Padmanabhan, et al. J Biol Chem 2009) | Potency against the IP6K family (IP6K family) | Microsome stability (t1/2) [1] | Microsome stability (t1/2) [2] | Solubility (Aqueous solubility; 2% DMSO) | Solubility (Aqueous solubility; aqueous buffers)
1 |  |  |  |  | O=[N+]([O-])c1ccc(CNc2nc(NCc3cccc(C(F)(F)F)c3)nc3[nH]cnc23)cc1 [Compound 1, N2-(m-trifluorobenzyl)-N6-(p-nitrobenzyl) purine] | Not selective ^* | low micromolar potency | Mouse 9 min ^** | Human 32 min ^** | Mostly insoluble in 2% DMSO | sparingly soluble
2 | ~50 fold | 54 kinases | 4 kinases | ~ 25 fold and 25 fold | COc1ccc2c(CCNc3nc(NCc4ccc(=O)[nH]c4)c4nc[nH]c4n3)c[nH]c2c1 [Compound 24] |  |  |  |  |  | 
